Measurements as given in the EternaBench riboswitch data.

System: MS2 coat protein
Assay: apparent Kd, MS2 coat protein; higher = weaker binding; RNA-MaP array; FMN 200 µM where present
How it was run: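 Two titrations, one without ligand and one with constant ligand, were run with SNAP-549-labelled MS2 coat protein from 0.7 or 1.5 nM, doubling to 3 µM. The targets were designs transcribed by stalled E. coli RNA polymerase on Illumina sequencing-chip clusters, in 100 mM Tris-HCl pH 7.5, 80 mM KCl, 4 mM MgCl2, BSA, DTT, yeast tRNA and Tween-20. The apparent Kd is the median of filtered per-cluster binding-curve fits, with green signal normalised to red-channel RNA signal and control-cluster median Fmax.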

[1] = designed as: OFF switch for flavin mononucleotide, no ligand
[2] = ligand present: flavin mononucleotide, designed as: OFF switch for flavin mononucleotide
[3] = designed as: ON switch for flavin mononucleotide, no ligand
[4] = ligand present: flavin mononucleotide, designed as: ON switch for flavin mononucleotide

Sequence | apparent Kd [1] | apparent Kd [2] | apparent Kd [3] | apparent Kd [4]
AACUCGUCAGGAUAUGCGCGCAGAUAAUACGCUUCGCAAUUGCAGAAGGGACAUGAGGAUCACCCAUGUAAAUA | 29.8 nM | 32 nM |  | 
AACUGAGCCCAAGGAUAUCCUCACUUCCACUACAUGAGGAUCACCCAUGUCAGAUCGUCUGUGUAGGAGAAGGUGGUGUACAUG |  |  | 330 nM | 623 nM
AAGAAACAUGAGGAUCACCCAUGUCAGGAUAUCUCGAAAAGCAUAGAAAUAUGCGAAGAGAGAAGGGACAAGAA | 65 nM | 57 nM |  | 
AAGAAGACAGGAUAUACAUGAAAGAAAGAAAAGAAAAGAAAACAUGAGGAUCACCCAUGUAGAAGGGUCAAGAA | 46.5 nM | 59.2 nM |  | 
AAGAAGUCAGGAUAUCCAGCUCGUCACUUGCGUGAUGAGUUGGAGAAGGGACAUGAGGAUCACCCAUGUAAAGU | 56.9 nM | 55.5 nM |  | 
AAGAAGUCAGGAUAUGCAUGGCGGGACUUGCGUCGUGGCGUGCAGAAGGGACAUGAGGAUCACCCAUGUGGAGC | 107 nM | 161 nM |  | 
AAGAAGUGAGGAUAUCGAAGACAGACGAAAAGUCUGUCAAACGAGAAGGCACAUGAGGAUCACCCAUGUAAGAA | 25.9 nM | 35.2 nM |  | 
AAGAGACAUCAGAAGGGAGCCCGAAAGCGCAGCUCAGGAUAUGAGAUCUUAUGUAGUACGACAUGAGGAUCACCCAUGUCCGCG |  |  | 74.3 nM | 10.2 nM
AAGAUACAUGAGGAUCACCCAUGUCGAGAGAGACGAGGAUAUCUGAAUCGAUUAGAUUACGGAGAAGGCGUGAAAA |  |  | 31.5 nM | 25.6 nM
AAGAUGCGGAUAGGAUAUGGAAAGAAGGAAAGACCAGAAGGAUUGGUCAUAUAACAUGAGGAUCACCCAUGUAUAUGUUGUGAA | 17.8 nM | 17.7 nM |  | 
AAGCACAGAGGAUAUACAAUCCUCAGUGGGUCUGGCGAGCCACAUGAGGAUCACCCAUGUAGAAGGCUGGGCUC | 11.8 nM | 14.6 nM |  | 
AAGCAGUGUAAAUAAACUCAAAUACAUGAGGAUCACCCAUGUAAGGAUAUGCAGUGGAAUACACUGCAGAAGGUACAUCACUGC | 15.1 nM | 22.6 nM |  | 
AAGCGAAAGCUAAAAUAUCUAUCAGAGGAUAUUUAUGAUACAUGAGGAUCACCCAUGUAGCGCUGGGAGAAGGCUGAUAGAUAA |  |  | 6.44 nM | 4.98 nM
AAGCGAGGGACAGGAUAUGCGGCGAAACUCGCCGCAGAAGGGUCGACAUGAGGAUCACCCAUGUCCUUACGCUCCACGUAGUGG |  |  | 107 nM | 455 nM
AAGCUGGUAGGAUAUGCUAGGGCGACUAAUGCGCCGAUAGUACAUGAGGAUCACCCAUGUAGAAGGGCCAGAAA | 24.3 nM | 18.4 nM |  | 
AAGCUGUGAGGAUAUACAUGAGGAUCACCCAUGUUAAGGAAGUCUUGGUUAAUUUGGAGUAGAAGGCGCUUAUU | 30.9 nM | 25.5 nM |  | 
AAGGAUAGAGGAUAUACAUAGAUACAGAUUCAUGUAGAACUACAUGAGGAUCACCCAUGUAGAAGGCUAUCCUA | 32.9 nM | 239 nM |  | 
AAGGUACAUGAGGAUCACCCAUGUGGGUCGAACGCAGGAUAUCGCCGUUGGCCCUGGCGGCGAGAAGGGUGCCGAA |  |  | 189 nM | 175 nM
AAGUAACAUGAGGAUCACCCAUGUGAGGUGAGCGUAGGAUAUCGAGGAGGAAGGGUGGAGCGAGAAGGACGAGAGG |  |  | 362 nM | 360 nM
AAGUAGAUCCGAGGAUAUACAAUCCGGAAACGGUACAUGAGGAUCACCCAUGUAGAAGGCGGAUCUACAGGUACUAAAGUACCA | 6.5 nM | 8.32 nM |  | 
AAGUAGAUCCGAGGAUAUACAUAGUGGAAUCGCUACAUGAGGAUCACCCAUGUAGAAGGCGGAUCUACAGGUACUAAAGUACCA | 14 nM | 112 nM |  | 
AAGUAGGCAGGAUAUACAUGAGGAUCACCCAUGUGCCUAUACAAGGUAAUCUUGGGAGGUAGAAGGGCCUACAA | 33.9 nM | 166 nM |  | 

Sequence | apparent Kd [1] | apparent Kd [2] | apparent Kd [3] | apparent Kd [4]
AAGUAGGGAGGAUAUACAUAGAUACAGAUUCAUGUAGAACUACAUGAGGAUCACCCAUGUAGAAGGCCCUAAUA | 31.6 nM | 193 nM |  | 
AAGUAGGGAGGAUAUACAUAGAUACAGAUUCAUGUGGAACUACAUGAGGAUCACCCAUGUAGAAGGCCCUAAUA | 27.2 nM | 102 nM |  | 
AAGUCAGCAGGAUAUGCGAUGUUGUGCUAGAUAGCGGGACCACAUGAGGAUCACCCAUGUAGAAGGGCUGGCUA | 34 nM | 22.5 nM |  | 
AAGUCGCGGUCAGGAUAUCAGAAACAAAUUGACUGAGAAGGGAUGGCACAUGAGGAUCACCCAUGUCGUCGUCGCAGUGGGUGA | 116 nM | 155 nM |  | 
AAGUCUGGACGAGGAUAUCAGCUGUAUCUGGCGUCAACAUGAGGAUCACCCAUGUUGCUAUAGGGUGAGAAGGCGUUUGGGCAA |  |  | 84.9 nM | 19.9 nM
AAGUCUGGACGAGGAUAUCAGUUGUAUCUGGCGUCAACAUGAGGAUCACCCAUGUUGCAAUAGGGUGAGAAGGCGUUUGGGCAA |  |  | 41.6 nM | 19.1 nM
AAGUGUGCCUAGGAUAUGUUCGGCCAAGGUCAUACAGAAGGAGGCACAUGAGGAUCACCCAUGUAGUGUCCUAC | 73.2 nM | 43.1 nM |  | 
AAGUGUGGAUGAGGAUAUCAGCUGUAACUGACGUCGACAUGAGGAUCACCCAUGUUGCUAAAGGGUGAGAAGGCAUUUGCGCAA |  |  | 481 nM | 53.8 nM
AAUAAACAUGAGGAUCACCCAUGUAAGGAUAUGCGAACAAUAAGAAGACAAUAAUAAAGCAGAAGGUACAAGAG | 78.1 nM | 96.2 nM |  | 
AAUAAACAUGAGGAUCACCCAUGUAAUAUAAAUGGAGGAUAUGCAAUUAUUAAUUAUUAAGUAGAAGGUCGAAUAA |  |  | 73.9 nM | 73.6 nM
AAUAAACUCACAGGAUAUAGCAGAGGUCGCGUGUACUUACAGGCGACGAGGCUAGAAGGGUGACCACAUGAGGAUCACCCAUGU |  |  | 1010 nM | 113 nM
AAUAAACUCACAGGAUAUAGCAGAGGUCGCGUGUACUUACAGGCGACGAUGCUAGAAGGGUGACCACAUGAGGAUCACCCAUGU |  |  | 961 nM | 153 nM
AAUAAACUCACAGGAUAUAGCAUAGGUCGCGUGAACUUACAGACGACUAUGCUAGAAGGGUGACCACAUGAGGAUCACCCAUGU |  |  | 880 nM | 186 nM
AAUAAAUAGGAGGAUAUCGUAUCGGAAACGAUACGAGAAGGUCUAACAUGAGGAUCACCCAUGUUCCUCAAUAA | 33.1 nM | 95.8 nM |  | 
AAUAACAGAGGAUAUACUGUUUUAUGUGUUUAUUGUUUUAAACAUGAGGAUCACCCAUGUAGAAGGCUGAAUGA | 43.8 nM | 41.9 nM |  | 
AAUAAGGGAGGAUAUGCGGAACGGUUUGUUCUCAGUGAGGCACAUGAGGAUCACCCAUGUAGAAGGCCCGGCAA | 13.8 nM | 93.1 nM |  | 
AAUAAGUGAGGAUAUACGAAAUAAAUAAAUAAAUAAAUAAAGUAGAAGGCACAUGAGGAUCACCCAUGUAAUAA | 34.6 nM | 29 nM |  | 
AAUAAUAAGGAGGAUAUCGUAUCGGAAACGAUACGAGAAGGCUUAACAUGAGGAUCACCCAUGUUCCUCAAUAA | 31 nM | 74.8 nM |  | 
AAUAAUAAGGAGGAUAUCGUAUCGGAAACGAUACGAGAAGGUCUAACAUGAGGAUCACCCAUGUUCCUCAAUAA | 40.8 nM | 54.6 nM |  | 
AAUAGGCGAGGAUAUACAUGAGGAUCACCCAUGUAAGUAAGCCUGGCUGAAACUAAAUGUAGAAGGCGCAAUAA | 14.3 nM | 43.1 nM |  | 
AAUAUAAAAGAGCUGGAUAACUCGACAUGAGGAUCACCCAUGUAGGAUAUCAGCACGAUAAGUGCUGAGAAGGACAACCAGCUC | 14.7 nM | 16.2 nM |  | 
